Measurements reported in ChEMBL document CHEMBL1154674, “Synthesis and evaluation of three 18F-labeled aminophenylbenzothiazoles as amyloid imaging agents” (J Med Chem, 2009).
Blank lines part the entries; values can stand above or below the compound they belong to.

Columns and labels:
Format in all cases: ADME, organism-based
[1] = Drug level in NMRI mouse spleen/pancreas assessed as standard uptake value at 3.7 MBq/mL, iv after 60 mins by gamma counting; settings: in vivo, 1 h
Outline: (§1)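 Male NMRI mice (30-40 g) were anaesthetised with isoflurane. Each received 0.1 mL of HPLC-purified tracer, diluted in 0.9% NaCl to 3.7 MBq/mL (ethanol ≤10%), via a tail vein. Mice were decapitated at 2 or 60 min. Organs were dissected, weighed and γ-counted with background correction. SUV = (organ cpm/organ weight)/(total recovered counts/body weight). Blood mass was taken as 7% of body mass.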

[2] = tested on: Stomach; test: Biodistribution in NMRI mouse stomach at 3.7 MBq/mL, iv after 2 mins by gamma counting; settings: in vivo
Outline: (§2)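 Male NMRI mice (30-40 g) under isoflurane (1.5-2.5% in oxygen) got 0.1 mL of HPLC-purified tracer diluted with 0.9% NaCl to 3.7 MBq/mL (ethanol ≤10%) via tail vein. Mice were decapitated at 2 or 60 min p.i., and organs, blood and urine were weighed and γ-counted. Values are background-corrected %ID or %ID/g, with blood mass taken as 7% of body mass.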

[3] = Biodistribution in NMRI mouse cerebrum at 3.7 MBq/mL, iv after 60 mins by gamma counting; settings: in vivo, 1 h; outline: as §2
[4] = tested on: Kidney; test: Biodistribution in NMRI mouse kidney at 3.7 MBq/mL, iv after 2 mins by gamma counting; settings: in vivo; outline: as §2
[5] = tested on: Liver; test: Biodistribution in NMRI mouse liver assessed per gram of tissue at 3.7 MBq/mL, iv after 60 mins by gamma counting; settings: in vivo, 1 h; outline: as §2
[6] = Drug level in NMRI mouse cerebrum assessed as standard uptake value at 3.7 MBq/mL, iv after 60 mins by gamma counting; settings: in vivo, 1 h; outline: as §1
[7] = tested on: Liver; test: Drug level in NMRI mouse liver assessed as standard uptake value at 3.7 MBq/mL, iv after 2 mins by gamma counting; settings: in vivo; outline: as §1
[8] = Biodistribution in NMRI mouse cerebrum assessed per gram of tissue at 3.7 MBq/mL, iv after 60 mins by gamma counting; settings: in vivo, 1 h; outline: as §2
[9] = tested on: Cerebellum; test: Drug level in NMRI mouse cerebellum assessed as standard uptake value at 3.7 MBq/mL, iv after 2 mins by gamma counting; settings: in vivo; outline: as §1
[10] = tested on: Cerebellum; test: Biodistribution in NMRI mouse cerebellum assessed per gram of tissue at 3.7 MBq/mL, iv after 2 mins by gamma counting; settings: in vivo; outline: as §2
[11] = tested on: Cerebellum; test: Biodistribution in NMRI mouse cerebellum at 3.7 MBq/mL, iv after 60 mins by gamma counting; settings: in vivo, 1 h; outline: as §2
[12] = tested on: Heart; test: Drug level in NMRI mouse heart assessed as standard uptake value at 3.7 MBq/mL, iv after 60 mins by gamma counting; settings: in vivo, 1 h; outline: as §1
[13] = tested on: Kidney; test: Drug level in NMRI mouse kidney assessed as standard uptake value at 3.7 MBq/mL, iv after 60 mins by gamma counting; settings: in vivo, 1 h; outline: as §1
[14] = tested on: Kidney; test: Drug level in NMRI mouse kidney assessed as standard uptake value at 3.7 MBq/mL, iv after 2 mins by gamma counting; settings: in vivo; outline: as §1
[15] = tested on: Intestine; test: Biodistribution in NMRI mouse intestine at 3.7 MBq/mL, iv after 2 mins by gamma counting; settings: in vivo; outline: as §2
[16] = tested on: Heart; test: Biodistribution in NMRI mouse heart at 3.7 MBq/mL, iv after 2 mins by gamma counting; settings: in vivo; outline: as §2
[17] = Biodistribution in NMRI mouse urine at 3.7 MBq/mL, iv after 60 mins by gamma counting; settings: in vivo, 1 h; outline: as §2
[18] = tested on: Blood; test: Drug level in NMRI mouse blood assessed as standard uptake value at 3.7 MBq/mL, iv after 2 mins by gamma counting; settings: in vivo; outline: as §1
[19] = tested on: Lung; test: Biodistribution in NMRI mouse lung at 3.7 MBq/mL, iv after 2 mins by gamma counting; settings: in vivo; outline: as §2
[20] = tested on: Kidney; test: Biodistribution in NMRI mouse kidney at 3.7 MBq/mL, iv after 60 mins by gamma counting; settings: in vivo, 1 h; outline: as §2
[21] = tested on: Blood; test: Biodistribution in NMRI mouse blood assessed per gram of tissue at 3.7 MBq/mL, iv after 60 mins by gamma counting; settings: in vivo, 1 h; outline: as §2
[22] = Biodistribution in NMRI mouse spleen/pancreas at 3.7 MBq/mL, iv after 2 mins by gamma counting; settings: in vivo; outline: as §2
[23] = tested on: Kidney; test: Biodistribution in NMRI mouse kidney assessed per gram of tissue at 3.7 MBq/mL, iv after 60 mins by gamma counting; settings: in vivo, 1 h; outline: as §2
[24] = tested on: Blood; test: Drug level in NMRI mouse blood assessed as standard uptake value at 3.7 MBq/mL, iv after 60 mins by gamma counting; settings: in vivo, 1 h; outline: as §1
[25] = tested on: Heart; test: Drug level in NMRI mouse heart assessed as standard uptake value at 3.7 MBq/mL, iv after 2 mins by gamma counting; settings: in vivo; outline: as §1
[26] = Biodistribution in NMRI mouse cerebrum assessed per gram of tissue at 3.7 MBq/mL, iv after 2 mins by gamma counting; settings: in vivo; outline: as §2
[27] = tested on: Liver; test: Drug level in NMRI mouse liver assessed as standard uptake value at 3.7 MBq/mL, iv after 60 mins by gamma counting; settings: in vivo, 1 h; outline: as §1
[28] = Biodistribution in NMRI mouse cerebrum at 3.7 MBq/mL, iv after 2 mins by gamma counting; settings: in vivo; outline: as §2
[29] = tested on: Blood; test: Biodistribution in NMRI mouse blood at 3.7 MBq/mL, iv after 60 mins by gamma counting; settings: in vivo, 1 h; outline: as §2
[30] = tested on: Blood; test: Biodistribution in NMRI mouse blood assessed per gram of tissue at 3.7 MBq/mL, iv after 2 mins by gamma counting; settings: in vivo; outline: as §2
[31] = Drug level in NMRI mouse cerebrum assessed as standard uptake value at 3.7 MBq/mL, iv after 2 mins by gamma counting; settings: in vivo; outline: as §1
[32] = tested on: Lung; test: Drug level in NMRI mouse lung assessed as standard uptake value at 3.7 MBq/mL, iv after 60 mins by gamma counting; settings: in vivo, 1 h; outline: as §1
[33] = tested on: Lung; test: Biodistribution in NMRI mouse lung assessed per gram of tissue at 3.7 MBq/mL, iv after 60 mins by gamma counting; settings: in vivo, 1 h; outline: as §2
[34] = tested on: Liver; test: Biodistribution in NMRI mouse liver at 3.7 MBq/mL, iv after 60 mins by gamma counting; settings: in vivo, 1 h; outline: as §2
[35] = tested on: Lung; test: Drug level in NMRI mouse lung assessed as standard uptake value at 3.7 MBq/mL, iv after 2 mins by gamma counting; settings: in vivo; outline: as §1
[36] = Biodistribution in NMRI mouse urine at 3.7 MBq/mL, iv after 2 mins by gamma counting; settings: in vivo; outline: as §2
[37] = tested on: Cerebellum; test: Biodistribution in NMRI mouse cerebellum at 3.7 MBq/mL, iv after 2 mins by gamma counting; settings: in vivo; outline: as §2
[38] = tested on: Cerebellum; test: Biodistribution in NMRI mouse cerebellum assessed per gram of tissue at 3.7 MBq/mL, iv after 60 mins by gamma counting; settings: in vivo, 1 h; outline: as §2
[39] = tested on: Heart; test: Biodistribution in NMRI mouse heart at 3.7 MBq/mL, iv after 60 mins by gamma counting; settings: in vivo, 1 h; outline: as §2
[40] = Drug level in NMRI mouse spleen/pancreas assessed as standard uptake value at 3.7 MBq/mL, iv after 2 mins by gamma counting; settings: in vivo; outline: as §1
[41] = tested on: Cerebellum; test: Drug level in NMRI mouse cerebellum assessed as standard uptake value at 3.7 MBq/mL, iv after 60 mins by gamma counting; settings: in vivo, 1 h; outline: as §1
[42] = tested on: Blood; test: Biodistribution in NMRI mouse blood at 3.7 MBq/mL, iv after 2 mins by gamma counting; settings: in vivo; outline: as §2
[43] = tested on: Liver; test: Biodistribution in NMRI mouse liver assessed per gram of tissue at 3.7 MBq/mL, iv after 2 mins by gamma counting; settings: in vivo

SUV [1]: 0.3
Drug uptake [2]: 2.3%
Drug uptake [3]: 0.44%
Drug uptake [4]: 8.2%
Drug uptake [5]: 8.3%
SUV [6]: 0.48
SUV [7]: 7
Drug uptake [8]: 1.39%
SUV [9]: 3.97
Drug uptake [10]: 11.76%
Drug uptake [11]: 0.12%
SUV [12]: 0.4
SUV [13]: 1.6
SUV [14]: 4.3
Drug uptake [15]: 11%
Drug uptake [16]: 0.8%
Drug uptake [17]: 13%
SUV [18]: 0.2
Drug uptake [19]: 1.8%
Drug uptake [20]: 3.2%
Drug uptake [21]: 0.9%
Drug uptake [22]: 1.4%
Drug uptake [23]: 4.6%
SUV [24]: 0.3
SUV [25]: 2
Drug uptake [26]: 12.13%
SUV [27]: 2.8
Drug uptake [28]: 3.42%
Drug uptake [29]: 2.2%
Drug uptake [30]: 0.7%
SUV [31]: 4.1
SUV [32]: 0.5
Drug uptake [33]: 1.4%
Drug uptake [34]: 17.5%
SUV [35]: 2.5
Drug uptake [36]: 0.2%
Drug uptake [37]: 1.19%
Drug uptake [38]: 1.26%
Drug uptake [39]: 0.2%
SUV [40]: 2
SUV [41]: 0.44
Drug uptake [42]: 1.5%
SMILES: CNc1ccc2nc(-c3ccc([18F])cc3)sc2c1

SUV [1]: 0.4
Drug uptake [2]: 1.4%
Drug uptake [3]: 0.65%
Drug uptake [4]: 8.5%
Drug uptake [5]: 8%
SUV [6]: 0.72
SUV [7]: 6.8
Drug uptake [8]: 1.94%
SUV [9]: 3.35
Drug uptake [10]: 9.23%
Drug uptake [11]: 0.22%
SUV [12]: 0.5
SUV [13]: 2.4
SUV [14]: 4.3
Drug uptake [15]: 10%
Drug uptake [16]: 1.2%
Drug uptake [17]: 7.6%
SUV [18]: 0.4
Drug uptake [19]: 2.2%
Drug uptake [20]: 4.8%
Drug uptake [21]: 0.9%
Drug uptake [22]: 1.5%
Drug uptake [23]: 6.5%
SUV [24]: 0.3
SUV [25]: 2.7
Drug uptake [26]: 8.84%
SUV [27]: 3
Drug uptake [28]: 2.95%
Drug uptake [29]: 2.4%
Drug uptake [30]: 1.1%
SUV [31]: 3.2
SUV [32]: 0.7
Drug uptake [33]: 1.9%
Drug uptake [34]: 18.9%
Drug uptake [43]: 18.9%
SUV [35]: 2.9
Drug uptake [36]: 0.1%
Drug uptake [37]: 0.77%
Drug uptake [38]: 2.24%
Drug uptake [39]: 0.2%
SUV [40]: 2
SUV [41]: 0.83
Drug uptake [42]: 2.8%
SMILES: CN(C)c1ccc2nc(-c3ccc([18F])cc3)sc2c1

SUV [1]: 0.3
Drug uptake [2]: 1.6%
Drug uptake [3]: 0.32%
Drug uptake [4]: 8.3%
Drug uptake [5]: 5.6%
SUV [6]: 0.31
SUV [7]: 6.4
Drug uptake [8]: 0.97%
SUV [9]: 4.96
Drug uptake [10]: 15.48%
Drug uptake [11]: 0.17%
SUV [12]: 0.2
SUV [13]: 0.6
Drug uptake [15]: 11.1%
Drug uptake [16]: 0.7%
Drug uptake [17]: 4.9%
SUV [18]: 0.8
Drug uptake [19]: 2%
Drug uptake [20]: 1%
Drug uptake [21]: 0.6%
Drug uptake [22]: 1.4%
Drug uptake [23]: 1.8%
SUV [24]: 0.2
SUV [25]: 1.9
Drug uptake [26]: 13.97%
SUV [27]: 1.8
Drug uptake [28]: 4.56%
Drug uptake [29]: 1.3%
Drug uptake [30]: 2.4%
SUV [31]: 4.47
SUV [32]: 0.4
Drug uptake [33]: 1.2%
Drug uptake [34]: 10.7%
Drug uptake [43]: 20%
SUV [35]: 2.8
Drug uptake [36]: 0.2%
Drug uptake [37]: 1.74%
Drug uptake [38]: 1.34%
Drug uptake [39]: 0.1%
SUV [40]: 2.2
SUV [41]: 0.42
Drug uptake [42]: 5.3%
SMILES: Nc1ccc2nc(-c3ccc([18F])cc3)sc2c1

SUV [1]: 0.2
Drug uptake [2]: 1.1%
Drug uptake [3]: 0.18%
Drug uptake [4]: 10.3%
Drug uptake [5]: 5%
SUV [6]: 0.22
SUV [7]: 2.9
Drug uptake [8]: 0.6%
SUV [9]: 0.59
Drug uptake [10]: 1.6%
Drug uptake [11]: 0.03%
SUV [12]: 0.7
SUV [13]: 3.3
SUV [14]: 7.4
Drug uptake [15]: 12%
Drug uptake [16]: 0.6%
Drug uptake [17]: 24.4%
SUV [18]: 1.13
Drug uptake [19]: 0.9%
Drug uptake [20]: 4.8%
Drug uptake [21]: 1.1%
Drug uptake [22]: 0.6%
Drug uptake [23]: 9.1%
SUV [24]: 0.4
SUV [25]: 1.5
Drug uptake [26]: 3.6%
Drug uptake [28]: 1.08%
Drug uptake [29]: 2.7%
Drug uptake [30]: 3.1%
SUV [31]: 1.33
SUV [32]: 0.4
Drug uptake [33]: 1.3%
Drug uptake [34]: 9.8%
Drug uptake [43]: 7.9%
SUV [35]: 1.3
Drug uptake [36]: 0.2%
Drug uptake [37]: 0.17%
Drug uptake [38]: 0.31%
Drug uptake [39]: 0.3%
SUV [41]: 0.11
Drug uptake [42]: 7.9%
SMILES: [11CH3]Nc1ccc(-c2nc3ccc(O)cc3s2)cc1 [PITTSBURGH COMPOUND B]
